Experimental data from PubChem BioAssay.
Results filed as inconclusive are left out.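 How the source made its calls, unless noted: active means viability at or below 27.92% in each of two runs, the all-compound median minus 4 SD; inconclusive means no clear call, values can overlap the other calls; inactive means the rest.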

Experiments:
[1] = S. cerevisiae growth inhibition in permissive medium (OD615), pilot counter-assay for S. cerevisiae lifespan shortening project, permissive growth control (AID 705;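 active means growth inhibition above 25% in both replicates, a cutoff set 3 SD above the mean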); conditions: OD615, 24 h, at 10 µM, stronger effect = higher value
How it was run: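 System: Engineered DeaD yeast | Buffer or medium: SC raffinose/galactose permissive medium | Doses: 10 µM single dose, 0.25% DMSO | Times: 24 h exposure, 30 °C | Measured by: OD615 turbidity read | Read-out: Yeast growth inhibition indicated by reduced 24 h OD615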

[2] = S. cerevisiae growth inhibition in restrictive medium, OD615, pilot screen, restrictive growth control, yeast lifespan reduction project (AID 706;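 active means growth inhibition above a set limit, 3 SD over mean compound inhibition, in both replicates, cut at about 43% in these data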;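 further: modified DeaD lifespan yeast strain shifted to restrictive glucose medium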); conditions: OD615, 48 h, at 10 µM, stronger effect = higher value
How it was run: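 Assay system: engineered S. cerevisiae DeaD strain; Buffer or medium: CSMM-D glucose medium; Dosing: 10 µM compound, 0.25% DMSO; Times: cell pre-growth 4 h, compound exposure 48 h, 30 °C; Detection: absorbance (optical density) measured at 615 nm.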

[3] = doxorubicin toxicity protection in MRP-1 cells – H69AR cells, CellTiter-Glo, duplicate, MRP-1 activator project, pilot screen (AID 807;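 active means viability increase at or above a cutoff of the median across tested compounds plus 3 SD, cut at about 8.5% in these data, passing the limit was not always enough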;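 further: compound pretreatment 18-22 h then 72 h combined with doxorubicin; 0% = doxorubicin alone and 100% = vehicle without doxorubicin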); conditions: H69AR viability with doxorubicin, CellTiter-Glo luminescence; at 10 µM; stronger effect = higher value
[4] = viability of HCT116 without oncogenic beta-catenin – human colon tumor cells, pilot screen (AID 823;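 active means cell viability at or below a set limit in both duplicate runs, the limit being the all-compound median minus 4 SD, cut at about 23% in these data, passing the limit was not always enough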;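 further: 0% = wells killed by 20 µM Hyamine and 100% = untreated DMSO cell wells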); conditions: HCT116 beta-catenin knockout viability, CellTiter-Glo, 60 h; at 10 µM; stronger effect = lower value
[5] = viability of PTEN-null HCT116 cells – cell-based, HCT116 clonal line, CellTiter-Glo, pilot screen (AID 824); conditions: HCT116 PTEN-deleted viability, 60 h, at 10 µM, stronger effect = lower value;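 further: 0% = 20 µM Hyamine control and 100% = vehicle cell control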
[6] = RAM pathway blockade in budding yeast – dse1pr::URA3 reporter, 5-FOA selection, pilot screen (AID 869;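 active means inhibition over a set limit, the all-compound mean plus 3 SD, in both replicate runs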;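 further: 0% = DMSO wells with no growth and 100% = 10 µM 1-NA-PP1 with full growth; RAM network block rescues cells from 5-FOA so hits raise OD615 growth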); conditions: S. cerevisiae dse1pr::URA3 5-FOA growth, OD615, 2 d; at 10 µM; stronger effect = higher value; strain carries analog-sensitive mutant Cbk1 kinase
[7] = RAM signaling pathway blockade in yeast – S. cerevisiae, Pdr1DBD-CYC8 efflux-inhibited sensitized strain, primary screen (AID 1298;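 active means RAM network inhibition above 8.4% in each of two replicates, 3 SD over the compound average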;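 further: 0% = DMSO untreated cells without growth and 100% = 10 µM 1-NA-PP1 full growth; higher means more yeast growth rescued from 5-FOA killing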); conditions: S. cerevisiae cbk1-as DSE1-URA3 strain, 5-FOA growth OD615, 2 d; at 50 µM; stronger effect = higher value

CCCC(=O)Nc1nc2ccc(OC)cc2s1
inactive: growth inhibition [1] -15.5% | growth inhibition [2] -17.6% | viability increase [3] 1.29% | viability [4] 93.8% | viability [5] 80.7% | inhibition [6] 0.5% | RAM network inhibition [7] 2.32%

CCn1c(/C=N/n2cnnc2)nc2ccccc21
inactive: growth inhibition [1] -6.04% | growth inhibition [2] -5.67% | viability increase [3] -0.75% | viability [4] 96.8% | viability [5] 92.8% | inhibition [6] 1.56% | RAM network inhibition [7] -0.99%

Cc1ccc(NC(=O)C2CCCN(S(=O)(=O)c3ccc4c(c3)oc(=O)n4C)C2)nc1 (stereo not drawn)
inactive: growth inhibition [1] -7.92% | growth inhibition [2] -2.67% | viability increase [3] -0.05% | viability [4] 101% | viability [5] 101% | inhibition [6] 1.09% | RAM network inhibition [7] -2.07%

COc1cc2c(cc1OC)C(C(=O)N1CCCC1)C(c1ccccc1F)N(C)C2=O (stereo not drawn)
inactive: growth inhibition [1] -23.3% | growth inhibition [2] -16.3% | viability increase [3] -1.68% | viability [4] 91.3% | viability [5] 97% | inhibition [6] 0.27% | RAM network inhibition [7] 3.55%

Cc1cc(C(=O)CN2CC(C)OC(C)C2)c(C)n1-c1ccccc1 (stereo not drawn)
inactive: growth inhibition [1] 0.61% | growth inhibition [2] -5.6% | viability increase [3] -1.04% | viability [4] 97.6% | viability [5] 99.6% | inhibition [6] 1.83% | RAM network inhibition [7] 7.04%

Cc1cc(C)c(S(=O)(=O)NCCCN2CCOCC2)cc1Br
inactive: growth inhibition [1] -7.38% | growth inhibition [2] -14.8% | viability increase [3] -2.34% | viability [4] 91.8% | viability [5] 90.9% | inhibition [6] 0.75% | RAM network inhibition [7] 0.92%

O=C(O)c1ccccc1C(=O)NCc1ccccc1
inactive: growth inhibition [1] -7.18% | growth inhibition [2] -15.6% | viability increase [3] 1.13% | viability [4] 99.3% | viability [5] 100% | inhibition [6] 0.27% | RAM network inhibition [7] 1.13%

Cc1cccc(-c2nc(CS(=O)CC(=O)N3CCc4ccccc4C3)c(C)o2)c1 (stereo not drawn)
inactive: growth inhibition [1] 0.13% | growth inhibition [2] 20.1% | viability increase [3] -4.54% | viability [4] 84.8% | viability [5] 88.8% | inhibition [6] 0.385% | RAM network inhibition [7] 3.23%

CCC(CC)C(=O)N1c2ccc(F)cc2CCC1C (stereo not drawn)
inactive: growth inhibition [1] -16.6% | growth inhibition [2] -10.7% | viability increase [3] -0.23% | viability [4] 95.3% | viability [5] 93.9% | inhibition [6] 1.31% | RAM network inhibition [7] 1.96%

COc1ccc(-n2c(Cn3c(=O)sc4ccccc43)nnc2SCC(=O)N2CCOCC2)cc1
inactive: growth inhibition [1] -0.33% | growth inhibition [2] 7.95% | viability increase [3] 0.3% | viability [4] 102% | viability [5] 97% | inhibition [6] 0.235% | RAM network inhibition [7] 1.66%

Cc1ccc2oc(=O)n(CCOc3ccccc3Cl)c2c1
inactive: growth inhibition [1] 2.37% | growth inhibition [2] 0.755% | viability increase [3] 2.94% | viability [4] 88.5% | viability [5] 83.9% | inhibition [6] 0.955% | RAM network inhibition [7] 2.66%

CN1C(=O)CC(N2CCN(c3ncccn3)CC2)C1=O (stereo not drawn)
inactive: growth inhibition [1] 1.35% | growth inhibition [2] -4.12% | viability increase [3] 0.31% | viability [4] 103% | viability [5] 100% | inhibition [6] 0.77% | RAM network inhibition [7] 5.07%

CCOC(=O)c1[nH]c2ccccc2c1NC(=O)CC(C)(C)C
inactive: growth inhibition [1] 5.14% | growth inhibition [2] -9.95% | viability increase [3] -3.69% | viability [4] 99.4% | viability [5] 96% | inhibition [6] 1.65% | RAM network inhibition [7] 1.45%

CCOC(=O)c1cc2c(n(-c3ccc(C)cc3)c1=O)CCCC2=O
inactive: growth inhibition [1] -9.02% | growth inhibition [2] -16.6% | viability increase [3] -3.28% | viability [4] 99.3% | viability [5] 94.8% | inhibition [6] 0.59% | RAM network inhibition [7] 2.29%

Cn1ccnc1SCc1cn2cc(Br)ccc2n1
inactive: growth inhibition [1] 2.79% | growth inhibition [2] 22.2% | viability increase [3] -3.12% | viability [4] 91.8% | viability [5] 84.7% | inhibition [6] 1.51% | RAM network inhibition [7] 4.08%

O=C(NCc1ccco1)C1CCN(c2nc3ccccc3n2Cc2ccc(F)cc2)CC1
inactive: growth inhibition [1] -6.36% | growth inhibition [2] -0.175% | viability increase [3] -5.61% | viability [4] 78.1% | viability [5] 73.9% | inhibition [6] 0.41% | RAM network inhibition [7] 7.12%

CC(CCc1ccccc1)NC(=O)C1CCN(c2nnc(-n3cccc3)s2)CC1 (stereo not drawn)
inactive: growth inhibition [1] -2.63% | growth inhibition [2] -7.45% | viability increase [3] -0.45% | viability [4] 95.9% | viability [5] 88.5% | inhibition [6] 4.55% | RAM network inhibition [7] 4.94%

Cn1c(=O)c2c(nc(SCCN3CCOCC3)n2Cc2ccc(Cl)cc2)n(C)c1=O
inactive: growth inhibition [1] -5.34% | growth inhibition [2] 16.6% | viability increase [3] -3.32% | viability [4] 87.8% | viability [5] 84.1% | inhibition [6] 2.31% | RAM network inhibition [7] -0.47%

COc1ccc(Cc2nc(-c3cccs3)no2)cc1OC
inactive: growth inhibition [1] 1.64% | growth inhibition [2] 5.25% | viability increase [3] 0.92% | viability [4] 76.8% | viability [5] 80.9% | inhibition [6] 1.62% | RAM network inhibition [7] 7.4%

O=C(CCCCn1c(=O)[nH]c2ccccc2c1=O)N1CCN(c2ncccn2)CC1
inactive: growth inhibition [1] -13.4% | growth inhibition [2] -20.2% | viability increase [3] -1.54% | viability [4] 104% | viability [5] 105% | inhibition [6] 0.76% | RAM network inhibition [7] 0.58%

O=C(CC(=O)N1CCN(c2ccccn2)CC1)Nc1ccc2nc3n(c(=O)c2c1)CCCCC3
inactive: growth inhibition [1] -3.13% | growth inhibition [2] -3.46% | viability increase [3] 0.08% | viability [4] 101% | viability [5] 100% | inhibition [6] 0.87% | RAM network inhibition [7] 2.7%

CN(C)CCCCCNCCCNC(=O)/C=N\O
inactive: growth inhibition [1] -2.17% | growth inhibition [2] 3.62% | viability increase [3] 0.12% | viability [4] 98.3% | viability [5] 103% | inhibition [6] 3.2% | RAM network inhibition [7] 1.4%

COc1ccccc1-c1nnc(SCC(=O)Nc2ccc(Cl)cc2Cl)o1
inactive: growth inhibition [1] -2.08% | growth inhibition [2] 9.34% | viability increase [3] 2.61% | viability [4] 97.4% | viability [5] 91.1% | inhibition [6] 1.71% | RAM network inhibition [7] 8.66%

CNC(=O)CN1C(=O)c2ccccc2S1(=O)=O
inactive: growth inhibition [1] -5.12% | growth inhibition [2] 1.27% | viability increase [3] -0.6% | viability [4] 101% | viability [5] 98.9% | inhibition [6] 2.51% | RAM network inhibition [7] 2.32%
